According to ChEMBL document CHEMBL1932969, “Acyl derivatives of boswellic acids as inhibitors of NF-κB and STATs” (Bioorg Med Chem Lett, 2012):
Active and inactive are the calls of the source. The calls are words filed in the database; no cut-off is given here.

Tests used:
[1] = system: DU-145; assay: Anticancer activity against human DU145 cells assessed as growth inhibition at 50 uM after 48 hrs by SRB assay; type: functional; details: DU-145, 48 h, read-out: GI
Method in brief: (§1)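 Cells exposed to test compounds at 50 µM for 48 h. Read-out is percent growth inhibition, with SEM given. 5-Fluorouracil and adriamycin serve as reference agents.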

[2] = system: PC-3; assay: Anticancer activity against human PC3 cells assessed as growth inhibition at 50 uM after 48 hrs by SRB assay; type: functional; details: PC-3, 48 h, read-out: GI; method in brief: as §1
[3] = system: HL-60; assay: Induction of apoptosis in p53-deficient human HL60 cells assessed as DNA fragmentation at 50 uM after 6 hrs by agarose gel electrophoresis; type: functional, cell-based
Method in brief: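 2 × 10⁶ HL-60 cells treated with derivatives at 50 µM for 6 h, then scored for an apoptotic DNA ladder of 180–200 bp fragments or multiples. The positive control is 4 µM camptothecin for 6 h.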

[4] = system: HL-60; assay: Anticancer activity against human HL60 cells after 48 hrs by MTT assay; type: functional, cell-based; details: HL-60, 48 h
Method in brief: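 Cell proliferation measured by MTT. Cells are incubated with each analog for 48 h at the indicated concentrations, then MTT reduction is read as an index of viability. OD of the untreated control is taken as 100% viability, and IC50 is derived from this.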

[5] = system: HL-60; assay: Induction of necrosis in p53-deficient human HL60 cells at 50 uM after 6 hrs by FITC-conjugated annexinV/PI-based flow cytometric analysis; type: functional, cell-based
Method in brief: (§2)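 HL-60 cells incubated with each analog at 50 µM for 6 h, stained with annexin V-FITC/propidium iodide and analysed by flow cytometry. Lower right quadrant is apoptotic, upper right post-apoptotic, upper left necrotic. Three experiments, with representative dot plots shown.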

[6] = system: HL-60; assay: Induction of autophagy in p53-deficient human HL60 cells at 50 uM after 6 hrs by acridine orange staining; type: functional, cell-based
Method in brief: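 Autophagy scored by flow cytometry of HL-60 cells stained with acridine orange after 6 h exposure.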

[7] = system: HL-60; assay: Induction of apoptosis in p53-deficient human HL60 cells assessed as post-apoptotic cells at 50 uM after 6 hrs by FITC-conjugated annexinV/PI-based flow cytometric analysis (reference value: 1 %); type: functional; method in brief: as §2
[8] = system: HL-60; assay: Induction of apoptosis in p53-deficient human HL60 cells assessed as apoptotic cells at 50 uM after 6 hrs by FITC-conjugated annexinV/PI-based flow cytometric analysis (reference value: 5 %); type: functional; method in brief: as §2
[9] = system: HT-29; assay: Anticancer activity against human HT-29 cells assessed as growth inhibition at 50 uM after 48 hrs by SRB assay; type: functional; details: HT-29, 48 h, read-out: GI; method in brief: as §1
[10] = system: SW-620; assay: Anticancer activity against human SW620 cells assessed as growth inhibition at 50 uM after 48 hrs by SRB assay; type: functional; details: SW-620, 48 h, read-out: GI; method in brief: as §1
[11] = system: COLO 205; assay: Anticancer activity against human COLO205 cells assessed as growth inhibition at 50 uM after 48 hrs by SRB assay; type: functional; details: COLO 205, 48 h, read-out: GI; method in brief: as §1
[12] = system: HEp-2; assay: Anticancer activity against human Hep2 cells assessed as growth inhibition at 50 uM after 48 hrs by SRB assay; type: functional; details: HEp-2, 48 h, read-out: GI; method in brief: as §1

| Compound | inhibition of growth at 50 µM [1] [%] | inhibition of growth at 50 µM [2] [%] | Activity [3] | IC50 [4] [µM] | Activity [5] | Activity [6] | Activity [7] [%] | Activity [8] [%] | inhibition of growth at 50 µM [9] [%] | inhibition of growth at 50 µM [10] [%] | inhibition of growth at 50 µM [11] [%] | inhibition of growth at 50 µM [12] [%] |
| --- | --- | --- | --- | --- | --- | --- | --- | --- | --- | --- | --- | --- |
| CCC(=O)O[C@@H]1CC[C@@]2(C)[C@@H](CC[C@]3(C)[C@@H]2CC=C2[C@@H]4[C@@H](C)[C@H](C)CC[C@]4(C)CC[C@]23C)[C@@]1(C)C(=O)O | 91 | 93 | Active | 13 | inactive | inactive | 24 | 23 | 93 | 94 | 84 | 86 |
| CC[C@@]1(O)C(=O)OCc2c1cc1n(c2=O)Cc2cc3ccccc3nc2-1 [CAMPTOTHECIN] |  |  |  |  |  |  | 7 | 18 |  |  |  |  |
| CCC(=O)O[C@H]1CC[C@@]2(C)[C@@H](CC[C@]3(C)[C@@H]2CC=C2[C@@H]4[C@@H](C)[C@H](C)CC[C@]4(C)CC[C@]23C)[C@@]1(C)C(=O)O | 88 | 95 | Active | 12 | inactive | inactive | 20 | 18 | 92 | 89 | 86 | 87 |
| CCC(=O)O[C@@H]1CC[C@@]2(C)[C@@H](CC[C@]3(C)[C@@H]2C(=O)C=C2[C@@H]4[C@@H](C)[C@H](C)CC[C@]4(C)CC[C@]23C)[C@@]1(C)C(=O)O | 25 | 64 | Active | 16 | inactive | inactive | 17 | 21 | 89 | 85 | 87 | 69 |
| CCCC(=O)O[C@H]1CC[C@@]2(C)[C@@H](CC[C@]3(C)[C@@H]2CC=C2[C@@H]4[C@@H](C)[C@H](C)CC[C@]4(C)CC[C@]23C)[C@@]1(C)C(=O)O | 89 | 83 |  |  |  |  |  |  | 57 | 79 | 67 | 63 |
| CCCC(=O)O[C@@H]1CC[C@@]2(C)[C@@H](CC[C@]3(C)[C@@H]2CC=C2[C@@H]4[C@@H](C)[C@H](C)CC[C@]4(C)CC[C@]23C)[C@@]1(C)C(=O)O | 89 | 77 | Active | 14 | inactive | inactive | 13 | 31 | 95 | 93 | 88 | 94 |
| C[C@H]1[C@H](C)CC[C@]2(C)CC[C@]3(C)C(=CC(=O)[C@@H]4[C@@]5(C)CC[C@@H](O)[C@](C)(C(=O)O)[C@@H]5CC[C@]43C)[C@H]12 [11-KETO BOSWELLIC ACID] | 95 | 100 |  |  |  |  |  |  | 39 | 28 | 52 | 35 |
| C[C@H]1[C@H](C)CC[C@]2(C)CC[C@]3(C)C(=CC[C@@H]4[C@@]5(C)CC[C@H](O)[C@](C)(C(=O)O)[C@@H]5CC[C@]43C)[C@H]12 | 89 | 72 |  |  |  |  |  |  | 70 | 63 | 81 | 69 |
| COC(=O)[C@]1(C)[C@@H]2CC[C@]3(C)[C@H](CC=C4[C@@H]5[C@@H](C)[C@H](C)CC[C@]5(C)CC[C@]43C)[C@@]2(C)CC[C@@H]1O | 3 | 7 |  |  |  |  |  |  | 5 | 9 | 22 | 0 |
| O=c1[nH]cc(F)c(=O)[nH]1 [FLUOROURACIL] | 35 | 16 |  |  |  |  |  |  | 41 | 44 | 29 | 29 |
| C[C@H]1[C@H](C)CC[C@]2(C)CC[C@]3(C)C(=CC(=O)[C@@H]4[C@@]5(C)CC[C@@H](OC(=O)CCC(=O)O)[C@](C)(C(=O)O)[C@@H]5CC[C@]43C)[C@H]12 | 51 | 38 |  |  |  |  |  |  | 5 | 4 | 2 | 6 |
| CC(=O)O[C@@H]1CC[C@@]2(C)[C@@H](CC[C@]3(C)[C@@H]2C(=O)C=C2[C@@H]4[C@@H](C)[C@H](C)CC[C@]4(C)CC[C@]23C)[C@@]1(C)C(=O)O [AKBA] | 85 | 76 |  |  |  |  |  |  | 88 | 88 | 85 | 59 |
| C[C@H]1[C@H](C)CC[C@]2(C)CC[C@]3(C)C(=CC[C@@H]4[C@@]5(C)CC[C@@H](O)[C@](C)(C(=O)O)[C@@H]5CC[C@]43C)[C@H]12 [BOSWELLIC ACID] | 92 | 100 |  | 15 | inactive | inactive | 34 | 20 | 66 | 64 | 85 | 43 |
